Assays:
SK-BR-3 = test: Cytotoxicity against human SK-BR-3 cells assessed as reduction in cell viability incubated for 48 hrs by SRB assay; format: functional
Procedure, shortened: (§1)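 Followed the NCI SRB protocol: cells exposed 48 h to a range of concentrations. GI50 is the concentration giving 50% net growth inhibition; TGI is 100% growth inhibition; LC50 kills 50% of initial cells. Mean ± SE of three separate experiments.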

MCF7 = test: Cytotoxicity against human MCF7 cells assessed as reduction in cell viability after 48 hrs by SRB assay; format: functional; procedure, shortened: as §1

## NC[C@@H]1COC[C@](c2ccccc2)(C2CCCCC2)O1 (relative stereo)
SK-BR-3
  GI50: 25.8 µM
  LC50 (concentration killing 50% of initial cells): > 300 µM
  TGI: 180 µM
MCF7
  GI50: 89.7 µM
  LC50 (concentration killing 50% of initial cells): 244 µM
  TGI: 148 µM

## C[C@]12N[C@H](Cc3ccccc31)c1ccccc12 [DIZOCILPINE]
SK-BR-3
  GI50: > 300 µM
  TGI: > 300 µM
MCF7
  GI50: > 300 µM
  TGI: > 300 µM

## CN[C@]1(c2ccccc2Cl)CCCCC1=O [ESKETAMINE]
SK-BR-3
  GI50: > 300 µM
  TGI: > 300 µM
MCF7
  GI50: > 300 µM
  TGI: > 300 µM

Reference: ChEMBL document CHEMBL4665645, “Role of the NMDA Receptor in the Antitumor Activity of Chiral 1,4-Dioxane Ligands in MCF-7 and SKBR3 Breast Cancer Cells” (ACS Med Chem Lett, 2019)
